Assay results taken from ChEMBL document CHEMBL1250442, “Inhibiting gene expression at transcription start sites in chromosomal DNA with antigene RNAs” (Nat Chem Biol, 2005).

Assays:
Format in all cases: functional
T47D [1] = test: Inhibition of PR-B mRNA gene expression in human T47D cells at 100 nM by syber green assay
Method in brief: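 T47D cells in RPMI-1640 with 10% FBS, NEAA, insulin, 37 °C, 5% CO2. Plated two days before transfection without antibiotics. Oligofectamine-mediated duplex RNA transfection at 100 nM final, medium changed at 24 h, harvest five days post-transfection. Total RNA extracted with TRIzol. hPR mRNA quantified by SYBR Green qPCR: 50 °C 2 min, 95 °C 10 min, then 40 cycles of 95 °C 15 s / 60 °C 1 min.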

T47D [2] = test: Inhibition of PR-A mRNA gene expression in human T47D cells at 100 nM by syber green assay
Method in brief: (§1)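 T47D cells plated at 80,000/well without antibiotics two days before Oligofectamine transfection with agRNA duplex (25 or 100 nM final); medium changed at 24 h, harvest day 5 unless stated otherwise. TRIzol total RNA; PR mRNA by real-time PCR with SYBR Green: 50 °C 2 min, 95 °C 10 min, 40 cycles 95 °C 15 s/60 °C 1 min.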

T47D [3] = test: Inhibition of PR-A gene expression in human T47D cells at 25 nM by syber green assay; method in brief: as §1
T47D [4] = test: Inhibition of PR-B gene expression in human T47D cells at 25 nM by syber green assay; method in brief: as §1

Structure (SMILES)	inhibition at 0.1 µM (T47D [1]) [%]	inhibition at 0.1 µM (T47D [2]) [%]	inhibition at 0.025 µM (T47D [3]) [%]	inhibition at 0.025 µM (T47D [4]) [%]
Cc1cn([C@H]2C[C@H](OP(=O)(O)OC[C@H]3O[C@@H](n4cc(C)c(=O)[nH]c4=O)C[C@@H]3O)[C@@H](COP(=O)(O)O[C@H]3[C@@H](O)[C@H](n4ccc(N)nc4=O)O[C@@H]3COP(=O)(O)O[C@H]3[C@@H](O)[C@H](n4cnc5c(=O)[nH]c(N)nc54)O[C@@H]3COP(=O)(O)O[C@H]3[C@@H](O)[C@H](n4cnc5c(N)ncnc54)O[C@@H]3COP(=O)(O)O[C@H]3[C@@H](O)[C@H](n4ccc(N)nc4=O)O[C@@H]3COP(=O)(O)O[C@H]3[C@@H](O)[C@H](n4cnc5c(N)ncnc54)O[C@@H]3COP(=O)(O)O[C@H]3[C@@H](O)[C@H](n4cnc5c(=O)[nH]c(N)nc54)O[C@@H]3COP(=O)(O)O[C@H]3[C@@H](O)[C@H](n4ccc(N)nc4=O)O[C@@H]3COP(=O)(O)O[C@H]3[C@@H](O)[C@H](n4ccc(=O)[nH]c4=O)O[C@@H]3COP(=O)(O)O[C@H]3[C@@H](O)[C@H](n4cnc5c(=O)[nH]c(N)nc54)O[C@@H]3COP(=O)(O)O[C@H]3[C@@H](O)[C@H](n4cnc5c(N)ncnc54)O[C@@H]3COP(=O)(O)O[C@H]3[C@@H](O)[C@H](n4ccc(N)nc4=O)O[C@@H]3COP(=O)(O)O[C@H]3[C@@H](O)[C@H](n4ccc(N)nc4=O)O[C@@H]3COP(=O)(O)O[C@H]3[C@@H](O)[C@H](n4cnc5c(=O)[nH]c(N)nc54)O[C@@H]3COP(=O)(O)O[C@H]3[C@@H](O)[C@H](n4ccc(N)nc4=O)O[C@@H]3COP(=O)(O)O[C@H]3[C@@H](O)[C@H](n4ccc(=O)[nH]c4=O)O[C@@H]3COP(=O)(O)O[C@H]3[C@@H](O)[C@H](n4ccc(N)nc4=O)O[C@@H]3COP(=O)(O)O[C@H]3[C@@H](O)[C@H](n4ccc(=O)[nH]c4=O)O[C@@H]3COP(=O)(O)O[C@H]3[C@@H](O)[C@H](n4cnc5c(=O)[nH]c(N)nc54)O[C@@H]3COP(=O)(O)O[C@H]3[C@@H](O)[C@H](n4ccc(=O)[nH]c4=O)O[C@@H]3CO)O2)c(=O)[nH]c1=O	< 20	< 20	–	–
Cc1cn([C@@H]2O[C@H](COP(=O)(O)O[C@H]3C[C@H](n4cc(C)c(=O)[nH]c4=O)O[C@@H]3COP(=O)(O)O[C@H]3[C@@H](O)[C@H](n4ccc(N)nc4=O)O[C@@H]3COP(=O)(O)O[C@H]3[C@@H](O)[C@H](n4cnc5c(=O)[nH]c(N)nc54)O[C@@H]3COP(=O)(O)O[C@H]3[C@@H](O)[C@H](n4cnc5c(N)ncnc54)O[C@@H]3COP(=O)(O)O[C@H]3[C@@H](O)[C@H](n4ccc(N)nc4=O)O[C@@H]3COP(=O)(O)O[C@H]3[C@@H](O)[C@H](n4cnc5c(N)ncnc54)O[C@@H]3COP(=O)(O)O[C@H]3[C@@H](O)[C@H](n4ccc(N)nc4=O)O[C@@H]3COP(=O)(O)O[C@H]3[C@@H](O)[C@H](n4ccc(N)nc4=O)O[C@@H]3COP(=O)(O)O[C@H]3[C@@H](O)[C@H](n4ccc(=O)[nH]c4=O)O[C@@H]3COP(=O)(O)O[C@H]3[C@@H](O)[C@H](n4cnc5c(=O)[nH]c(N)nc54)O[C@@H]3COP(=O)(O)OC3[C@@H](O)[C@H](n4cnc5c(N)ncnc54)O[C@@H]3COP(=O)(O)O[C@H]3[C@@H](O)[C@H](n4ccc(N)nc4=O)O[C@@H]3COP(=O)(O)O[C@H]3[C@@H](O)[C@H](n4cnc5c(=O)[nH]c(N)nc54)O[C@@H]3COP(=O)(O)O[C@H]3[C@@H](O)[C@H](n4cnc5c(=O)[nH]c(N)nc54)O[C@@H]3COP(=O)(O)O[C@H]3[C@@H](O)[C@H](n4cnc5c(=O)[nH]c(N)nc54)O[C@@H]3COP(=O)(O)O[C@H]3[C@@H](O)[C@H](n4ccc(=O)[nH]c4=O)O[C@@H]3COP(=O)(O)O[C@H]3[C@@H](O)[C@H](n4ccc(N)nc4=O)O[C@@H]3COP(=O)(O)O[C@H]3[C@@H](O)[C@H](n4ccc(=O)[nH]c4=O)O[C@@H]3COP(=O)(O)O[C@H]3[C@@H](O)[C@H](n4cnc5c(=O)[nH]c(N)nc54)O[C@@H]3COP(=O)(O)O[C@H]3[C@@H](O)[C@H](n4ccc(=O)[nH]c4=O)O[C@@H]3CO)[C@@H](O)[C@H]2O)c(=O)[nH]c1=O (some centres not stated)	91	67	53	75
Cc1cn([C@H]2C[C@H](OP(=O)(O)OC[C@H]3O[C@@H](n4cc(C)c(=O)[nH]c4=O)C[C@@H]3O)[C@@H](COP(=O)(O)O[C@H]3[C@@H](O)[C@H](n4ccc(N)nc4=O)O[C@@H]3COP(=O)(O)O[C@H]3[C@@H](O)[C@H](n4cnc5c(=O)[nH]c(N)nc54)O[C@@H]3COP(=O)(O)O[C@H]3[C@@H](O)[C@H](n4cnc5c(N)ncnc54)O[C@@H]3COP(=O)(O)O[C@H]3[C@@H](O)[C@H](n4cnc5c(=O)[nH]c(N)nc54)O[C@@H]3COP(=O)(O)O[C@H]3[C@@H](O)[C@H](n4cnc5c(N)ncnc54)O[C@@H]3COP(=O)(O)O[C@H]3[C@@H](O)[C@H](n4ccc(N)nc4=O)O[C@@H]3COP(=O)(O)O[C@H]3[C@@H](O)[C@H](n4ccc(N)nc4=O)O[C@@H]3COP(=O)(O)O[C@H]3[C@@H](O)[C@H](n4ccc(=O)[nH]c4=O)O[C@@H]3COP(=O)(O)O[C@H]3[C@@H](O)[C@H](n4cnc5c(=O)[nH]c(N)nc54)O[C@@H]3COP(=O)(O)O[C@H]3[C@@H](O)[C@H](n4cnc5c(N)ncnc54)O[C@@H]3COPO[C@H]3[C@@H](O)[C@H](n4ccc(N)nc4=O)O[C@@H]3COP(=O)(O)O[C@H]3[C@@H](O)[C@H](n4cnc5c(=O)[nH]c(N)nc54)O[C@@H]3COP(=O)(O)O[C@H]3[C@@H](O)[C@H](n4cnc5c(=O)[nH]c(N)nc54)O[C@@H]3COP(=O)(O)O[C@H]3[C@@H](O)[C@H](n4cnc5c(=O)[nH]c(N)nc54)O[C@@H]3COP(=O)(O)O[C@H]3[C@@H](O)[C@H](n4ccc(=O)[nH]c4=O)O[C@@H]3COP(=O)(O)O[C@H]3[C@@H](O)[C@H](n4ccc(N)nc4=O)O[C@@H]3COP(=O)(O)O[C@H]3[C@@H](O)[C@H](n4ccc(=O)[nH]c4=O)O[C@@H]3COP(=O)(O)O[C@H]3[C@@H](O)[C@H](n4ccc(N)nc4=O)O[C@@H]3COP(=O)(O)O[C@H]3[C@@H](O)[C@H](n4ccc(=O)[nH]c4=O)O[C@@H]3CO)O2)c(=O)[nH]c1=O (some centres not stated)	< 20	< 20	–	–
Cc1cn([C@H]2C[C@H](OP(=O)(O)OC[C@H]3O[C@@H](n4cnc5c(=O)[nH]c(N)nc54)C[C@@H]3OP(=O)(O)OC[C@H]3O[C@@H](n4cc(C)c(=O)[nH]c4=O)C[C@@H]3OP(=O)(O)OC[C@H]3O[C@@H](n4ccc(N)nc4=O)C[C@@H]3OP(=O)(O)OC[C@H]3O[C@@H](n4cc(C)c(=O)[nH]c4=O)C[C@@H]3OP(=O)(O)OC[C@H]3O[C@@H](n4cnc5c(=O)[nH]c(N)nc54)C[C@@H]3OP(=O)(O)OC[C@H]3O[C@@H](n4cnc5c(=O)[nH]c(N)nc54)C[C@@H]3OP(=O)(O)OC[C@H]3O[C@@H](n4ccc(N)nc4=O)C[C@@H]3OP(=O)(O)OC[C@H]3O[C@@H](n4ccc(N)nc4=O)C[C@@H]3OP(=O)(O)OC[C@H]3O[C@@H](n4cnc5c(N)ncnc54)C[C@@H]3OP(=O)(O)OC[C@H]3O[C@@H](n4cnc5c(=O)[nH]c(N)nc54)C[C@@H]3OP(=O)(O)OC[C@H]3O[C@@H](n4cc(C)c(=O)[nH]c4=O)C[C@@H]3OP(=O)(O)OC[C@H]3O[C@@H](n4ccc(N)nc4=O)C[C@@H]3OP(=O)(O)OC[C@H]3O[C@@H](n4ccc(N)nc4=O)C[C@@H]3OP(=O)(O)OC[C@H]3O[C@@H](n4cnc5c(N)ncnc54)C[C@@H]3OP(=O)(O)OC[C@H]3O[C@@H](n4ccc(N)nc4=O)C[C@@H]3OP(=O)(O)OC[C@H]3O[C@@H](n4cnc5c(N)ncnc54)C[C@@H]3OP(=O)(O)OC[C@H]3O[C@@H](n4cnc5c(=O)[nH]c(N)nc54)C[C@@H]3OP(=O)(O)OC[C@H]3O[C@@H](n4ccc(N)nc4=O)C[C@@H]3O)[C@@H](CO)O2)c(=O)[nH]c1=O	< 20	< 20	–	–
Cc1cn([C@H]2C[C@H](OP(=O)(O)OC[C@H]3O[C@@H](n4cnc5c(=O)[nH]c(N)nc54)C[C@@H]3OP(=O)(O)OC[C@H]3O[C@@H](n4cc(C)c(=O)[nH]c4=O)C[C@@H]3OP(=O)(O)OC[C@H]3O[C@@H](n4ccc(N)nc4=O)C[C@@H]3OP(=O)(O)OC[C@H]3O[C@@H](n4cc(C)c(=O)[nH]c4=O)C[C@@H]3OP(=O)(O)OC[C@H]3O[C@@H](n4cnc5c(=O)[nH]c(N)nc54)C[C@@H]3OP(=O)(O)OC[C@H]3O[C@@H](n4cnc5c(=O)[nH]c(N)nc54)C[C@@H]3OP(=O)(O)OC[C@H]3O[C@@H](n4ccc(N)nc4=O)C[C@@H]3OP(=O)(O)OC[C@H]3O[C@@H](n4ccc(N)nc4=O)C[C@@H]3OP(=O)(O)OC[C@H]3O[C@@H](n4cnc5c(N)ncnc54)C[C@@H]3OP(=O)(O)OC[C@H]3O[C@@H](n4cnc5c(=O)[nH]c(N)nc54)C[C@@H]3OP(=O)(O)OC[C@H]3O[C@@H](n4cc(C)c(=O)[nH]c4=O)C[C@@H]3OP(=O)(O)OC[C@H]3O[C@@H](n4ccc(N)nc4=O)C[C@@H]3OP(=O)(O)OC[C@H]3O[C@@H](n4ccc(N)nc4=O)C[C@@H]3OP(=O)(O)OC[C@H]3O[C@@H](n4cnc5c(N)ncnc54)C[C@@H]3OP(=O)(O)OC[C@H]3O[C@@H](n4ccc(N)nc4=O)C[C@@H]3OP(=O)(O)OC[C@H]3O[C@@H](n4cnc5c(N)ncnc54)C[C@@H]3OP(=O)(O)OC[C@H]3O[C@@H](n4cnc5c(=O)[nH]c(N)nc54)C[C@@H]3OP(=O)(O)OC[C@H]3O[C@@H](n4ccc(N)nc4=O)C[C@@H]3OP(=O)(O)OC[C@H]3O[C@@H](n4cc(C)c(=O)[nH]c4=O)C[C@@H]3OP(=O)(O)OC[C@H]3O[C@@H](n4cc(C)c(=O)[nH]c4=O)C[C@@H]3O)[C@@H](CO)O2)c(=O)[nH]c1=O	< 20	< 20	–	–
